Data published in ChEMBL document CHEMBL3045797, “Isolation and identification of novel macrocyclic lactones from Streptomyces avermitilis NEAU1069 with acaricidal and nematocidal activity” (2010).

Tests used:
Format in all cases: functional
Tetranychus urticae [1] = experiment: Acaricidal activity against adult Tetranychus urticae (two-spotted spider mite) in leaves of cowpea plant assessed as mortality at 50 ug/mL at 25 degC measured after 3 days (reference value: 0%); conditions: 72 h
Tetranychus urticae [2] = experiment: Acaricidal activity against adult Tetranychus urticae (two-spotted spider mite) in leaves of cowpea plant assessed as number of unhatched eggs at 10 ug/mL at 25 degC measured after 10 days (reference value: 0%)
Tetranychus urticae [3] = experiment: Acaricidal activity against adult Tetranychus urticae (two-spotted spider mite) in leaves of cowpea plant assessed as mortality at 10 ug/mL at 25 degC measured after 3 days (reference value: 0%); conditions: 72 h
Caenorhabditis elegans [4] = experiment: Nematocidal activity against Caenorhabditis elegans assessed as immobilized rate at 2 ug/mL at 25 degC for 15 hr (reference value: 5.3 to 6.8%)
Tetranychus urticae [5] = experiment: Acaricidal activity against adult Tetranychus urticae (two-spotted spider mite) in leaves of cowpea plant assessed as number of unhatched eggs at 50 ug/mL at 25 degC measured after 10 days (reference value: 0%)
Tetranychus urticae [6] = experiment: Acaricidal activity against adult Tetranychus urticae (two-spotted spider mite) in leaves of cowpea plant assessed as number of unhatched eggs at 100 ug/mL at 25 degC measured after 10 days (reference value: 0%)
Tetranychus urticae [7] = experiment: Acaricidal activity against adult Tetranychus urticae (two-spotted spider mite) in leaves of cowpea plant assessed as mortality at 30 ug/mL at 25 degC measured after 3 days (reference value: 0%); conditions: 72 h
Caenorhabditis elegans [8] = experiment: Nematocidal activity against Caenorhabditis elegans assessed as immobilized rate at 30 ug/mL at 25 degC for 15 hr (reference value: 5.3 to 6.8%)
Caenorhabditis elegans [9] = experiment: Nematocidal activity against Caenorhabditis elegans assessed as immobilized rate at 50 ug/mL at 25 degC for 15 hr (reference value: 5.3 to 6.8%)
Outline: (§1)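 Compounds were prepared as 0.1% MeOH solutions and diluted 10-fold in water to give 100 μg/mL test solutions. Immobilized and total C. elegans were counted under a stereomicroscope. Result is % immobilized of all nematodes tested.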

Tetranychus urticae [10] = experiment: Acaricidal activity against adult Tetranychus urticae (two-spotted spider mite) in leaves of cowpea plant assessed as number of unhatched eggs at 30 ug/mL at 25 degC measured after 10 days (reference value: 0%)
Caenorhabditis elegans [11] = experiment: Nematocidal activity against Caenorhabditis elegans assessed as immobilized rate at 10 ug/mL at 25 degC for 15 hr (reference value: 5.3 to 6.8%); outline: as §1
Caenorhabditis elegans [12] = experiment: Nematocidal activity against Caenorhabditis elegans assessed as immobilized rate at 100 ug/mL at 25 degC for 15 hr (reference value: 5.3 to 6.8%); outline: as §1
Tetranychus urticae [13] = experiment: Acaricidal activity against adult Tetranychus urticae (two-spotted spider mite) in leaves of cowpea plant assessed as mortality at 100 ug/mL at 25 degC measured after 3 days (reference value: 0%); conditions: 72 h
Tetranychus urticae [14] = experiment: Acaricidal activity against adult Tetranychus urticae (two-spotted spider mite) in leaves of cowpea plant assessed as mortality at 2 ug/mL at 25 degC measured after 3 days (reference value: 0%); conditions: 72 h
Tetranychus urticae [15] = experiment: Acaricidal activity against adult Tetranychus urticae (two-spotted spider mite) in leaves of cowpea plant assessed as number of unhatched eggs at 2 ug/mL at 25 degC measured after 10 days (reference value: 0%)

SMILES | mortality at 50 µg/mL (Tetranychus urticae [1]) | Activity (Tetranychus urticae [2]) | mortality at 10 µg/mL (Tetranychus urticae [3]) | Activity (Caenorhabditis elegans [4]) | Activity (Tetranychus urticae [5]) | Activity (Tetranychus urticae [6]) | mortality at 30 µg/mL (Tetranychus urticae [7]) | Activity (Caenorhabditis elegans [8]) | Activity (Caenorhabditis elegans [9]) | Activity (Tetranychus urticae [10]) | Activity (Caenorhabditis elegans [11]) | Activity (Caenorhabditis elegans [12]) | mortality at 100 µg/mL (Tetranychus urticae [13]) | mortality at 2 µg/mL (Tetranychus urticae [14]) | Activity (Tetranychus urticae [15])
C/C1=C\C[C@@H]2C[C@@H](C[C@]3(C=C[C@H](C)[C@@H](C4CCCCC4)O3)O2)OC(=O)c2cc(C)c(O)cc2/C=C/C=C/[C@H](C)[C@@H]1O | 100% | 12.1% | 77.1% | 13.5% | 37.6% | 56.7% | 92.5% | 81.4% | 100% | 19.8% | 49.2% | 100% | 100% | 45.2% | 0%
CO[C@H]1C[C@H](O[C@H]2[C@H](C)O[C@@H](O[C@@H]3/C(C)=C/C[C@@H]4C[C@@H](C[C@]5(C=C[C@H](C)[C@@H](C6CCCCC6)O5)O4)OC(=O)[C@@H]4C=C(C)[C@@H](O)[C@H]5OC/C(=C\C=C\[C@@H]3C)[C@]54O)C[C@@H]2OC)O[C@@H](C)[C@@H]1O [DORAMECTIN] | 100% | 0% | 62.9% | 45.3% | 21.5% | 47.4% | 86.5% | 100% | 100% | 8.9% | 86.5% | 100% | 100% | 26.8% | 0%
C/C1=C\C[C@@H]2C[C@@H](C[C@]3(C[C@@H](O)[C@H](C)[C@@H](C4CCCCC4)O3)O2)OC(=O)c2cc(C)c(O)cc2/C=C/C=C/[C@H](C)[C@@H]1O | 100% | 13.9% | 75.6% | 43.7% | 43.7% | 59.8% | 96.4% | 100% | 100% | 23.5% | 92.7% | 100% | 100% | 43.9% | 0%
